Measured values reported in ChEMBL document CHEMBL5096187, “Efficient Synthesis and Bioevaluation of Novel Dual Tubulin/Histone Deacetylase 3 Inhibitors as Potential Anticancer Agents” (J Med Chem, 2021).

Legend:
HCT-116 = test: Antiproliferative activity against human HCT-116 cells assessed as inhibition of cell viability measured for 48 hrs by microplate reader based MTT assay; type: functional; conditions: HCT-116, 48 h
Procedure, shortened: (§1)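 Cells grown in RPMI-1640 with 10% FBS and seeded at 5000 cells/well. After overnight attachment, compound was added in medium with 0.1% DMSO for 48 h at 37 °C. Read-out was MTT for HCT-116, B16-F10 and A549, and CCK-8 for Jurkat (0.5 mg/mL, 4 h), with absorbance at 570 nm. IC50 from nonlinear regression; at least three independent experiments.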

B16-F10 = test: Antiproliferative activity against mouse B16-F10 cells assessed as inhibition of cell viability measured for 48 hrs by microplate reader based MTT assay; type: functional; conditions: B16-F10, 48 h; procedure, shortened: as §1
Jurkat = test: Antiproliferative activity against human Jurkat cells assessed as inhibition of cell viability measured for 48 hrs by microplate reader based CCK-8 assay; type: functional
A549 = test: Antiproliferative activity against human A549 cells assessed as inhibition of cell viability measured for 48 hrs by microplate reader based CCK-8 assay; type: functional; conditions: A549, 48 h
Histone deacetylase 1 = Histone deacetylase 1 (Homo sapiens, UniProt Q13547); test: Inhibition of full length recombinant human HDAC1 (1 to 482 residues) expressed in Baculovirus system using Ac-Leu-Gly-Lys (Ac)-AMC as substrate pretreated for 5 mins followed by substrate addition and measured after 30 mins
Histone deacetylase 3 = Histone deacetylase 3 (Homo sapiens, UniProt O15379); test: Inhibition of recombinant HDAC3 (unknown origin) using Ac-Leu-Gly-Lys (Ac)-AMC as substrate pretreated for 5 mins followed by substrate addition and measured after 30 mins
[1] = target: T1, Protein deacetylase HDAC6 (Homo sapiens, UniProt Q9UBN7); test: Inhibition of full length N-terminal GST-tagged human recombinant HDAC6 (1 to 1215 residues) expressed in Baculovirus infected Sf9 cells using Ac-Leu-Gly-Lys (Ac)-AMC as substrate pretreated for 5 mins followed by substrate addition and measured after 30 mins
T1 sequence (Q9UBN7 whole entry): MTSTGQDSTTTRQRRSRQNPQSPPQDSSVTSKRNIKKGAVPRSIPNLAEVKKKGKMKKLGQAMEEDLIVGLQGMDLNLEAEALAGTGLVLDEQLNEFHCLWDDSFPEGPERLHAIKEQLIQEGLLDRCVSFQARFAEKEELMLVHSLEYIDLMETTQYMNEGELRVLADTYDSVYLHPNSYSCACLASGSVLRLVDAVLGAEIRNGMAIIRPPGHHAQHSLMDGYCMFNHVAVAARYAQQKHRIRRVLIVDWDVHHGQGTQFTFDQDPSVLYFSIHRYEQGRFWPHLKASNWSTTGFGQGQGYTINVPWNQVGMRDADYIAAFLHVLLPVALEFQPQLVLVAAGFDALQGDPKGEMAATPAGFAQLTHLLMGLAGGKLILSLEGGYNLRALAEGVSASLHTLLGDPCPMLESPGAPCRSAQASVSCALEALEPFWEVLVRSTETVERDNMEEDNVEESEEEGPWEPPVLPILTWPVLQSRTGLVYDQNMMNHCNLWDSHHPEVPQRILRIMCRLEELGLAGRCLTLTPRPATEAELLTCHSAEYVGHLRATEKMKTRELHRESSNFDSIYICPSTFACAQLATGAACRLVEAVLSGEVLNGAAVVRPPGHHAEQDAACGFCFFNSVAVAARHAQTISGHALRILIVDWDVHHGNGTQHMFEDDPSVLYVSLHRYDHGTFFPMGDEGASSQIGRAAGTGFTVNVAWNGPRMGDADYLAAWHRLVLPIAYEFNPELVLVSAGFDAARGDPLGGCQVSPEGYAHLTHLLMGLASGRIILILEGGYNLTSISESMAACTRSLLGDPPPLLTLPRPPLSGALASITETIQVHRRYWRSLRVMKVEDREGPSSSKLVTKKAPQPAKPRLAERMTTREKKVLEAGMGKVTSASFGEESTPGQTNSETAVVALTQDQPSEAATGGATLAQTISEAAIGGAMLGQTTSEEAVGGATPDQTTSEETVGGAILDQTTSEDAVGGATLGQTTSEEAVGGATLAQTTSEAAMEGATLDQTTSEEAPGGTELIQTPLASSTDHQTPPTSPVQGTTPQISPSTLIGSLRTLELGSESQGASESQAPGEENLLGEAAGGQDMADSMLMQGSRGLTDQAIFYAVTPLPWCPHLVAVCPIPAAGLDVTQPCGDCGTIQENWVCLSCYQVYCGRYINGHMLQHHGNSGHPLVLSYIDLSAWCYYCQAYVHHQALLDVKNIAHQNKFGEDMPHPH
Procedure, shortened: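 HDAC6 at 15 ng/well in Tris buffer pH 8.0 with MgCl2, BSA, NaCl and KCl. Ten 3-fold dilutions preincubated 5 min at room temperature, then 10 μM Ac-Leu-Gly-Lys(Ac)-AMC for 30 min at 37 °C. IC50 by normalized dose–response nonlinear fit; performed at least three times.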

Histone deacetylase 8 = target: T2, Histone deacetylase 8 (Homo sapiens, UniProt Q9BY41); test: Inhibition of full length C-terminal his-tagged human recombinant HDAC8 ([…]) expressed in baculovirus in Sf9 insect cells using Ac-Leu-Gly-Lys (Tfa)-AMC as substrate pretreated for 5 mins followed by substrate addition and measured after 30 mins
T2 sequence (Q9BY41 whole entry): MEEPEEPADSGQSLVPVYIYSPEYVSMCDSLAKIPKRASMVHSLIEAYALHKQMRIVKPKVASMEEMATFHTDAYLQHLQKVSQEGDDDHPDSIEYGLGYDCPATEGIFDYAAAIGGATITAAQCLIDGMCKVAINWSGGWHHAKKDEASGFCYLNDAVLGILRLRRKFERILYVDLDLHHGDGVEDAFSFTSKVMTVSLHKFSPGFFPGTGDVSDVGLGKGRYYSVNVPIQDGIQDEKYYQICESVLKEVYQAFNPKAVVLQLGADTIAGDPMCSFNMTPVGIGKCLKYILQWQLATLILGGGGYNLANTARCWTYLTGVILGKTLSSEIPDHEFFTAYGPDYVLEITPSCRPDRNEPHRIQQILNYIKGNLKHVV

Tubulin (Sus scrofa) = Tubulin (Sus scrofa) (UniProt P02554+P02550); test: Inhibition of pig brain tubulin polymerization at 10 uM measured after 20 mins by spectrometric method relative to control
Procedure, shortened: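 Pig brain tubulin was purified by three assembly/disassembly cycles and then phosphocellulose chromatography. Compound at 10 μM in PEM buffer with 1 mM GTP and 5% glycerol at 37 °C. Polymerization followed at 340 nm; inhibition taken at 20 min versus vehicle control.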

[2] = target: T3, Protein deacetylase HDAC6 (Homo sapiens) (UniProt Q9UBN7); test: Inhibition of recombinant HDAC6 (unknown origin) at 1 uM relative to control
T3 sequence (whole entry): T1 sequence (Q9UBN7 whole entry)
Procedure, shortened: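 Single-point test at 1 μM against recombinant HDAC6 (15 ng/well) in 25 mM Tris pH 8.0, 1 mM MgCl₂, 0.1 mg/mL BSA, 137 mM NaCl, 2.7 mM KCl. Compound preincubated 5 min at room temperature, then Ac-Leu-Gly-Lys(Ac)-AMC 10 μM, 30 min at 37 °C. Trypsin/TSA developer 30 min. Fluorescence read at ex 350−360/em 450−460 nm.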

[3] = Antiproliferative activity against human YCC-11 cells assessed as inhibition of cell viability; type: functional, cell-based
[4] = Antiproliferative activity against human YCC3/7 cells assessed as inhibition of cell viability; type: functional, cell-based

Tubulin (Sus scrofa), sequence (P02550 whole entry, looked up): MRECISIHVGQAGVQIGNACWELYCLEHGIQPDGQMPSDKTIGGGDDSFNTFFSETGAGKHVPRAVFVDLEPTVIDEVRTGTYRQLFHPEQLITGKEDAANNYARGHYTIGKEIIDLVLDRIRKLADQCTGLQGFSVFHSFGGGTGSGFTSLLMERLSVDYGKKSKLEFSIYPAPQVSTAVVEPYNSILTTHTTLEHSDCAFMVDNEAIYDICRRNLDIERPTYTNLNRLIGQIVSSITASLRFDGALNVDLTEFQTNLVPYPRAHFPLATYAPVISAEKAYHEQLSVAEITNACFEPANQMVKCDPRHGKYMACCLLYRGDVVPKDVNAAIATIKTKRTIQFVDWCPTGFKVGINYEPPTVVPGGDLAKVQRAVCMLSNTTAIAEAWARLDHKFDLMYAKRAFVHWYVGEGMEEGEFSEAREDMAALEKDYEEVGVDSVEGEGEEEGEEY
Tubulin (Sus scrofa), sequence (P02554 whole entry, looked up): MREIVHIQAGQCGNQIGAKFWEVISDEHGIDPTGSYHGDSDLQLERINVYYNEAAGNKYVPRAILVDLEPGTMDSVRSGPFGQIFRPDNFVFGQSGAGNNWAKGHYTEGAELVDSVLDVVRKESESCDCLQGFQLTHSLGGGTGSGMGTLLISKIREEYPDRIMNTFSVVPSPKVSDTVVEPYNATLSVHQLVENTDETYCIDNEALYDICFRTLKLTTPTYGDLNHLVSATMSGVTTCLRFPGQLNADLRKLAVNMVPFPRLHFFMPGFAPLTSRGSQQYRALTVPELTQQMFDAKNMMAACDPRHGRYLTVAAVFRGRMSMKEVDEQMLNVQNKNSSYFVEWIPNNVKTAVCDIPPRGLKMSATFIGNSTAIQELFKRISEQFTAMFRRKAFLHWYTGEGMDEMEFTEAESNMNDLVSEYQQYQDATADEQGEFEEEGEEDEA
Histone deacetylase 1, sequence (Q13547 whole entry, the tested form may be a part): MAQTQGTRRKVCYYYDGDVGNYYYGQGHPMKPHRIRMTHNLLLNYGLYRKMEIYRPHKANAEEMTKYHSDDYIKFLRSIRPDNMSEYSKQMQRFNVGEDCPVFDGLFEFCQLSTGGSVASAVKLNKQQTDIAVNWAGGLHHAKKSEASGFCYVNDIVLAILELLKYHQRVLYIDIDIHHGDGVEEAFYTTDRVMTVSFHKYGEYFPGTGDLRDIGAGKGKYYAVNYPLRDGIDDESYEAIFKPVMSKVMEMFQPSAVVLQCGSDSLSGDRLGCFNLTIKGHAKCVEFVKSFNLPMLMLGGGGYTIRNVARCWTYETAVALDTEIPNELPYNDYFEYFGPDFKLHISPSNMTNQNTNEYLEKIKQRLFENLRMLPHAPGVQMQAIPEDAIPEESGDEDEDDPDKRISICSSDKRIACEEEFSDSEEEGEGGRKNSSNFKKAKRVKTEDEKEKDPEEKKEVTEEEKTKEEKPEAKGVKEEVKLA
Histone deacetylase 3, sequence (O15379 whole entry, the tested form may be a part): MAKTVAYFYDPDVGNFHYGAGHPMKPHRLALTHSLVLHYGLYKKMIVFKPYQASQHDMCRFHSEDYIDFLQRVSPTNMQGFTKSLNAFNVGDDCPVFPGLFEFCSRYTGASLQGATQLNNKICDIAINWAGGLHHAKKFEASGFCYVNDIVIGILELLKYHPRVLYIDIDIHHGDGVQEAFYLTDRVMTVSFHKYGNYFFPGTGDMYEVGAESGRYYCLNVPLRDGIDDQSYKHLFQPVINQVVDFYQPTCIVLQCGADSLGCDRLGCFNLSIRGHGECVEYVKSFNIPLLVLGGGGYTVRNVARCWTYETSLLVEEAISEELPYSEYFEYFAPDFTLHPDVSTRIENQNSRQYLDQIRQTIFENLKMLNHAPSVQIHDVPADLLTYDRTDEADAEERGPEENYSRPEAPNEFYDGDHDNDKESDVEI

Structure (SMILES) | IC50 (HCT-116) [nM] | IC50 (B16-F10) [nM] | IC50 (Jurkat) [nM] | IC50 (A549) [nM] | IC50 (Histone deacetylase 1) [nM] | IC50 (Histone deacetylase 3) [nM] | IC50 [1] [nM] | IC50 (Histone deacetylase 8) [nM] | inhibition (Tubulin (Sus scrofa)) [%] | inhibition [2] [%] | IC50 [3] [nM] | IC50 [4] [nM]
COc1cc(C(=O)c2csc(-c3ccc(NC(=O)CC(=O)Nc4ccccc4N)cc3)n2)cc(OC)c1OC | 1010 | > 10000 | 60 | > 10000 | 4070 | 360 | 21100 | 12000 | 65 |  |  | 
COc1cc(C(=O)c2csc(-c3ccc(NC(=O)c4ccc(C(=O)Nc5ccccc5N)cc4)cc3)n2)cc(OC)c1OC | 1420 | 4320 | 520 | 6580 | 10500 | 3460 | 36300 | 2080 |  |  |  | 
COc1cc(C(=O)c2csc(-c3ccc(/C=C/C(=O)Nc4ccccc4N)cc3)n2)cc(OC)c1OC | 790 | 810 | 10 | > 10000 | 11000 | 170 | 22500 | 3110 | 30 |  |  | 
COc1cc(C(=O)c2csc(-c3ccc(OCCCCCCC(=O)Nc4ccccc4N)cc3)n2)cc(OC)c1OC | 1910 | 1890 | 700 | 2440 | 7490 | 470 | 27100 | 7490 | 18 |  |  | 
COc1cc(C(=O)c2csc(-c3ccc(NCC(=O)Nc4ccccc4N)cc3)n2)cc(OC)c1OC | 1640 | 2350 | 60 | 2200 | 9800 | 1760 | 27100 | 9110 |  |  |  | 
COc1cc(C(=O)c2csc(-c3ccc(OCc4ccc(/C=C/C(=O)NO)cc4)cc3)n2)cc(OC)c1OC | 2780 | 2210 | 480 | > 10000 | 6860 | 8860 | 2070 | 7100 |  | > 50 |  | 
COc1cc(C(=O)c2csc(-c3ccc(NC(=O)CCC(=O)NO)cc3)n2)cc(OC)c1OC | 2510 | 920 | 420 | 5830 | 7360 | 12300 | 1860 | 5140 |  | > 50 |  | 
COc1cc(C(=O)c2csc(-c3ccc(C#CCCC(=O)Nc4ccccc4N)cc3)n2)cc(OC)c1OC | 2110 | > 10000 | 260 | > 10000 | 9770 | 1980 | 20200 | 6550 |  |  |  | 
COc1cc(C(=O)c2csc(-c3ccc(NC(=O)CCCCCCC(=O)Nc4ccccc4N)cc3)n2)cc(OC)c1OC | 360 | 910 | 30 | 2100 | 9880 | 1730 | 29200 | 10200 |  |  | 3680 | 5310
COc1cc(C(=O)c2csc(-c3ccc(NC(=O)CCCC(=O)NO)cc3)n2)cc(OC)c1OC | 150 | 750 | 40 | > 10000 | 10100 | 13600 | 1730 | 6320 |  | > 50 |  | 
COc1cc(C(=O)c2csc(-c3ccc(NCCC(=O)Nc4ccccc4N)cc3)n2)cc(OC)c1OC | 600 | 670 | 30 | > 10000 | 10700 | 380 | 23800 | 8280 | 19 |  |  | 
COc1cc(C(=O)c2csc(-c3ccc(NC(=O)CCCCC(=O)NO)cc3)n2)cc(OC)c1OC | 770 | > 10000 | 60 | > 10000 | 16600 | 13100 | 2550 | 3280 |  | > 50 |  | 
COc1cc(C(=O)c2csc(-c3ccc(NC(=O)CCCCCC(=O)NO)cc3)n2)cc(OC)c1OC | 1900 | > 10000 | 150 | > 10000 | 19100 | 12200 | 1940 | 4170 |  | > 50 |  | 
COc1cc(C(=O)c2csc(-c3ccc(NC(=O)/C=C/C(=O)NO)cc3)n2)cc(OC)c1OC | 2820 | 1480 | 500 | > 10000 | 17500 | 13000 | 1050 | 3900 |  | > 50 |  | 
COc1cc(C(=O)c2csc(-c3ccc(NC(=O)CCCCCC(=O)Nc4ccccc4N)cc3)n2)cc(OC)c1OC | 670 | > 10000 | 20 | 2360 | 8530 | 390 | 27300 | 8500 | 24 |  |  | 
COc1cc(C(=O)c2csc(-c3ccc(NC(=O)CCCCC(=O)Nc4ccccc4N)cc3)n2)cc(OC)c1OC | 440 | 830 | 20 | 1540 | 8120 | 180 | 36400 | 8740 | 28 |  |  | 
COc1cc(C(=O)c2csc(-c3ccc(OCc4ccc(C(=O)NO)cc4)cc3)n2)cc(OC)c1OC | 2550 | 2770 | 380 | 10000 | 7190 | 12600 | 1980 | 7980 |  | > 50 |  | 
